Assay results published in ChEMBL document CHEMBL1138555, “N-acylated and N,N'-diacylated imidazolidine-2-thione derivatives and N,N'-diacylated tetrahydropyrimidine-2(1H)-thione analogues: synthesis and antiproliferative activity” (Eur J Med Chem, 2009).

Columns and labels:
[1] = system: SF-295; assay: Growth inhibition of human SF295 cells after 48 hrs by sulforhodamine B assay; type: functional; conditions: SF-295, 48 h
Procedure, shortened: (§1)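 NCI screen panel. Five 10-fold concentrations from 10^-4 to 10^-8 M. Exposure for the last 48 h of a 72 h incubation. Growth estimated by sulforhodamine B protein assay. GI50 is the concentration giving 50% growth inhibition. Where that level was not reached or was exceeded, the value is given as above or below the highest or lowest concentration tested.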

[2] = system: LOX IMVI; assay: Growth inhibition of human LOXIMVI cells after 48 hrs by sulforhodamine B assay; type: functional; procedure, shortened: as §1
[3] = system: SF-268; assay: Growth inhibition of human SF268 cells after 48 hrs by sulforhodamine B assay; type: functional; conditions: SF-268, 48 h; procedure, shortened: as §1
[4] = system: EKVX; assay: Growth inhibition of human EKVX cells after 48 hrs by sulforhodamine B assay; type: functional; procedure, shortened: as §1
[5] = system: RXF 393; assay: Growth inhibition of human RXF393 cells after 48 hrs by sulforhodamine B assay; type: functional; conditions: RXF 393, 48 h; procedure, shortened: as §1
[6] = system: UACC-257; assay: Growth inhibition of human UACC257 cells after 48 hrs by sulforhodamine B assay; type: functional; conditions: UACC-257, 48 h
Procedure, shortened: (§2)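 NCI in vitro panel screen. Compounds tested at five 10-fold dilutions, 10^-4 to 10^-8 M. Cells in 96-well plates were exposed for the last 48 h of a 72 h incubation. Viability/growth was read by sulforhodamine B protein assay. GI50 is the concentration giving 50% growth inhibition. Values beyond the tested range are reported as greater or less than the maximum or minimum concentration.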

[7] = system: ACHN; assay: Growth inhibition of human ACHN cells after 48 hrs by sulforhodamine B assay; type: functional; procedure, shortened: as §1
[8] = system: TK-10; assay: Growth inhibition of human TK10 cells after 48 hrs by sulforhodamine B assay; type: functional; conditions: TK-10, 48 h; procedure, shortened: as §2
[9] = system: A498; assay: Growth inhibition of human A498 cells after 48 hrs by sulforhodamine B assay; type: functional; conditions: A498, 48 h; procedure, shortened: as §1
[10] = system: MCF7; assay: Growth inhibition of human MCF7 cells after 48 hrs by sulforhodamine B assay; type: functional; conditions: MCF7, 48 h; procedure, shortened: as §1
[11] = system: SNB-19; assay: Growth inhibition of human SNB19 cells after 48 hrs by sulforhodamine B assay; type: functional; conditions: SNB-19, 48 h; procedure, shortened: as §2
[12] = system: SK-MEL-2; assay: Growth inhibition of human SK-MEL-2 cells after 48 hrs by sulforhodamine B assay; type: functional; conditions: SK-MEL-2, 48 h; procedure, shortened: as §1
[13] = system: OVCAR-3; assay: Growth inhibition of human OVCAR-3 cells after 48 hrs by sulforhodamine B assay; type: functional; conditions: OVCAR-3, 48 h; procedure, shortened: as §1
[14] = system: BT-549; assay: Growth inhibition of human BT549 cells after 48 hrs by sulforhodamine B assay; type: functional; conditions: BT-549, 48 h; procedure, shortened: as §1
[15] = Growth inhibition of human Hs 578T cells after 48 hrs by sulforhodamine B assay; type: functional; procedure, shortened: as §1
[16] = system: HCC 2998; assay: Growth inhibition of human HCC2998 cells after 48 hrs by sulforhodamine B assay; type: functional; conditions: HCC 2998, 48 h; procedure, shortened: as §1
[17] = system: A549; assay: Growth inhibition of human A549 cells after 48 hrs by sulforhodamine B assay; type: functional; conditions: A549, 48 h; procedure, shortened: as §1
[18] = system: MDA-MB-435; assay: Growth inhibition of human MDA-MB-435 cells after 48 hrs by sulforhodamine B assay; type: functional; conditions: MDA-MB-435, 48 h; procedure, shortened: as §1
[19] = system: HOP-92; assay: Growth inhibition of human HOP92 cells after 48 hrs by sulforhodamine B assay; type: functional; conditions: HOP-92, 48 h; procedure, shortened: as §1
[20] = system: NCI-H522; assay: Growth inhibition of human NCI-H522 cells after 48 hrs by sulforhodamine B assay; type: functional; conditions: NCI-H522, 48 h; procedure, shortened: as §1
[21] = system: MOLT-4; assay: Growth inhibition of human MOLT4 cells after 48 hrs by sulforhodamine B assay; type: functional; conditions: MOLT-4, 48 h; procedure, shortened: as §1
[22] = system: NCI-H322M; assay: Growth inhibition of human NCI-H322M cells after 48 hrs by sulforhodamine B assay; type: functional; procedure, shortened: as §1
[23] = system: HCT-116; assay: Growth inhibition of human HCT116 cells after 48 hrs by sulforhodamine B assay; type: functional; conditions: HCT-116, 48 h; procedure, shortened: as §1
[24] = system: PC-3; assay: Growth inhibition of human PC3 cells after 48 hrs by sulforhodamine B assay; type: functional; conditions: PC-3, 48 h; procedure, shortened: as §1
[25] = system: MT4; assay: Antiproliferative activity against human MT4 cells assessed as reduction of growth by MTT assay; type: functional, cell-based
Procedure, shortened: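 MT-4 lymphoblastoid T cells (ATCC) in RPMI 1640 with 10% FCS, penicillin/streptomycin, checked for mycoplasma. 1 × 10⁴ mock-infected cells per well with serial dilutions from a 100 mM DMSO stock. Incubated 4 days at 37 °C, viable cells counted by MTT. IC50 versus untreated controls by linear regression. Mean of three separate experiments.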

[26] = Growth inhibition of human […] cells after 48 hrs by sulforhodamine B assay; type: functional; procedure, shortened: as §1
[27] = system: UACC-62; assay: Growth inhibition of human UACC62 cells after 48 hrs by sulforhodamine B assay; type: functional; conditions: UACC-62, 48 h; procedure, shortened: as §2
[28] = system: HCT-15; assay: Growth inhibition of human HCT15 cells after 48 hrs by sulforhodamine B assay; type: functional; conditions: HCT-15, 48 h; procedure, shortened: as §1
[29] = system: 786-0; assay: Growth inhibition of human 786-0 cells after 48 hrs by sulforhodamine B assay; type: functional; conditions: 786-0, 48 h; procedure, shortened: as §1
[30] = system: IGROV-1; assay: Growth inhibition of human IGROV1 cells after 48 hrs by sulforhodamine B assay; type: functional; conditions: IGROV-1, 48 h; procedure, shortened: as §1
[31] = system: OVCAR-8; assay: Growth inhibition of human OVCAR8 cells after 48 hrs by sulforhodamine B assay; type: functional; conditions: OVCAR-8, 48 h; procedure, shortened: as §1
[32] = system: MDA-N; assay: Growth inhibition of human MDA-N cells after 48 hrs by sulforhodamine B assay; type: functional
Procedure, shortened: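 NCI screen panel. Five 10-fold concentrations from 10^-4 to 10^-8 M. Exposure for the last 48 h of a 72 h incubation. Growth estimated by sulforhodamine B protein assay. Where that level was not reached or was exceeded, the value is given as above or below the highest or lowest concentration tested.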

[33] = system: Malme-3M; assay: Growth inhibition of human MALME-3M cells after 48 hrs by sulforhodamine B assay; type: functional; procedure, shortened: as §1
[34] = system: NCI-H226; assay: Growth inhibition of human NCI-H226 cells after 48 hrs by sulforhodamine B assay; type: functional; conditions: NCI-H226, 48 h; procedure, shortened: as §1
[35] = system: KM12; assay: Growth inhibition of human KM12 cells after 48 hrs by sulforhodamine B assay; type: functional; conditions: KM12, 48 h; procedure, shortened: as §1
[36] = system: MDA-MB-231; assay: Growth inhibition of human MDA-MB-231 cells after 48 hrs by sulforhodamine B assay; type: functional; conditions: MDA-MB-231, 48 h; procedure, shortened: as §1
[37] = system: OVCAR-4; assay: Growth inhibition of human OVCAR4 cells after 48 hrs by sulforhodamine B assay; type: functional; conditions: OVCAR-4, 48 h; procedure, shortened: as §1
[38] = system: SK-OV-3; assay: Growth inhibition of human SKOV3 cells after 48 hrs by sulforhodamine B assay; type: functional; conditions: SK-OV-3, 48 h; procedure, shortened: as §1
[39] = system: M14; assay: Growth inhibition of human M14 cells after 48 hrs by sulforhodamine B assay; type: functional; conditions: M14, 48 h; procedure, shortened: as §1
[40] = system: SN12C; assay: Growth inhibition of human SN12C cells after 48 hrs by sulforhodamine B assay; type: functional; procedure, shortened: as §2
[41] = system: HOP-62; assay: Growth inhibition of human HOP62 cells after 48 hrs by sulforhodamine B assay; type: functional; conditions: HOP-62, 48 h; procedure, shortened: as §1
[42] = system: COLO 205; assay: Growth inhibition of human COLO205 cells after 48 hrs by sulforhodamine B assay; type: functional; conditions: COLO 205, 48 h; procedure, shortened: as §1

O=CN1CCN(C(=O)c2ccco2)C1=S
GI50 [1]: 21.4 µM | GI50 [2]: 3.4 µM | GI50 [3]: 3.9 µM | GI50 [4]: 13.7 µM | GI50 [5]: 3.3 µM | GI50 [6]: 11.7 µM | GI50 [7]: 6.5 µM | GI50 [8]: 14.3 µM | GI50 [9]: 16.5 µM | GI50 [10]: 2.7 µM | GI50 [11]: 24.6 µM | GI50 [12]: 16.5 µM | GI50 [13]: 4.2 µM | GI50 [14]: 2.3 µM | GI50 [15]: 11 µM | GI50 [16]: 13.4 µM | GI50 [17]: 12.5 µM | GI50 [18]: 6.4 µM | GI50 [19]: 11.5 µM | GI50 [20]: 4 µM | GI50 [21]: 4.6 µM | GI50 [22]: 18.5 µM | GI50 [23]: 10.2 µM | GI50 [24]: 5 µM | IC50 [25]: 9 µM | GI50 [26]: 1.8 µM | GI50 [27]: 5 µM | GI50 [28]: 5.6 µM | GI50 [29]: 3.3 µM | GI50 [30]: 7.5 µM | GI50 [31]: 16.8 µM | GI50 [32]: 9.1 µM | GI50 [33]: 8.3 µM | GI50 [34]: 28.5 µM | GI50 [35]: 5.3 µM | GI50 [36]: 15.9 µM | GI50 [37]: 18.6 µM | GI50 [38]: 26.6 µM | GI50 [39]: 10.7 µM | GI50 [40]: 5.3 µM | GI50 [41]: 12 µM | GI50 [42]: 8.7 µM

O=C(c1cc(Cl)cc(Cl)c1)N1CCN(C(=O)c2cc(Cl)cc(Cl)c2)C1=S
GI50 [1]: 19.5 µM | GI50 [2]: 3 µM | GI50 [3]: 14.1 µM | GI50 [4]: 17.6 µM | GI50 [5]: 12.7 µM | GI50 [6]: 15.5 µM | GI50 [7]: 17.4 µM | GI50 [8]: 10.7 µM | GI50 [9]: 15.5 µM | GI50 [10]: 3.1 µM | GI50 [11]: 19 µM | GI50 [12]: 16.1 µM | GI50 [13]: 10.2 µM | GI50 [14]: 22.4 µM | GI50 [15]: 21.4 µM | GI50 [16]: 16.7 µM | GI50 [17]: 18.4 µM | GI50 [18]: 9 µM | GI50 [19]: 3.2 µM | GI50 [20]: 3.7 µM | GI50 [21]: 3.4 µM | GI50 [22]: 16.8 µM | GI50 [23]: 16.9 µM | GI50 [24]: 16.9 µM | IC50 [25]: 13 µM | GI50 [26]: 1.5 µM | GI50 [27]: 15.6 µM | GI50 [28]: 13.5 µM | GI50 [29]: 2.9 µM | GI50 [30]: 15.3 µM | GI50 [31]: 15.3 µM | GI50 [32]: 13 µM | GI50 [33]: 9.8 µM | GI50 [34]: 23.7 µM | GI50 [35]: 10.1 µM | GI50 [36]: 16.2 µM | GI50 [37]: 18 µM | GI50 [38]: 15.3 µM | GI50 [39]: 11.9 µM | GI50 [40]: 9 µM | GI50 [41]: 14.3 µM | GI50 [42]: 18.3 µM

O=C(c1cccs1)N1CCN(C(=O)c2cccs2)C1=S
GI50 [1]: 16.7 µM | GI50 [2]: 2.9 µM | GI50 [3]: 8.2 µM | GI50 [4]: 15.9 µM | GI50 [5]: 2.9 µM | GI50 [6]: 7.5 µM | GI50 [7]: 15 µM | GI50 [8]: 5.4 µM | GI50 [9]: 15.1 µM | GI50 [10]: 3.2 µM | GI50 [11]: 14.4 µM | GI50 [12]: 12.6 µM | GI50 [13]: 3.5 µM | GI50 [14]: 10 µM | GI50 [15]: 16.6 µM | GI50 [16]: 8 µM | GI50 [17]: 4 µM | GI50 [18]: 2.8 µM | GI50 [19]: 7.2 µM | GI50 [20]: 3.8 µM | GI50 [21]: 3.2 µM | GI50 [22]: 15.5 µM | GI50 [23]: 11.4 µM | GI50 [24]: 6.1 µM | IC50 [25]: 11 µM | GI50 [26]: 1.2 µM | GI50 [27]: 12.3 µM | GI50 [28]: 5.3 µM | GI50 [29]: 2.4 µM | GI50 [30]: 9.6 µM | GI50 [31]: 5.3 µM | GI50 [32]: 2.6 µM | GI50 [33]: 10.3 µM | GI50 [34]: 15.9 µM | GI50 [35]: 3.4 µM | GI50 [36]: 9.4 µM | GI50 [37]: 18.8 µM | GI50 [38]: 15.9 µM | GI50 [39]: 3.6 µM | GI50 [40]: 2.6 µM | GI50 [41]: 6.7 µM | GI50 [42]: 7.7 µM
